# Screening results (PubChem)
# Compounds with a hit are over-represented: about 2.5% of the library has one in this group of screens.
# dFosB activator: mouse delta FosB homodimer activation. P13346. purified delta FosB, TAMRA-CDK5 oligo fluorescence polarization; percent of positive-control signal above neutral wells. activation, % at 25 µM. 340,000 compounds, 0.99% hits. AID 493131;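 active = mean activation above about 17%, with every replicate also reaching it, limit read from the data, passing the limit was not always enough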
# IMP-1 inh: inhibitors of Pseudomonas aeruginosa IMP-1 metallo-beta-lactamase | AID 1556 | 290,000 compounds, 0.45% hits | purified IMP-1, nitrocefin hydrolysis, epi-absorbance fluorescence | inhibition, % at 5.6 µM;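 active = inhibition above the mean plus 3 SD of all compounds in the same screening run, cut at about 4.5% in these data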;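 note: 0% = IMP-1 with DMSO and 100% = DMSO wells lacking enzyme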
#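 assay system = purified recombinant IMP-1 metallo-beta-lactamase enzyme | schedule = 15 min preincubation plus 25 min reaction at 25 °C | signal = Epi-absorbance fluorescence, 480 nm excitation, 530 nm emission | read-out basis = percent inhibition from optical density relative to buffer-blank wells | controls = IMP-1 with DMSO as 0%, enzyme-free DMSO as 100%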
# VIM-2 inh: blocks Pseudomonas aeruginosa VIM-2 metallo-beta-lactamase; purified VIM-2, nitrocefin hydrolysis, epi-absorbance fluorescence; inhibition, % at 5.6 µM; 290,000 compounds, 0.89% hits; AID 1527;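 active = inhibition above the mean of all tested compounds plus 3 SD, cutoff set per screening run, cut at about 7.5% in these data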;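 note: red hydrolysis product quenches plate fluorescence so inhibitors raise well fluorescence; 0% = enzyme with DMSO and 100% = DMSO without enzyme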
# HTR2A ag: activates the mouse 5-HT2A serotonin receptor | CHO-K1 mHTR2A beta-arrestin complementation, luminescence; percent of 30 µM serotonin response | activation, % at 7.6 µM | 360,000 compounds, 0.66% hits | AID 624169;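 active = activation above a run cutoff, the mean activation of all tested compounds plus 3 SD, cut at about 14% in these data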;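 note: 0% = plate median of compound wells and 100% = 30 µM serotonin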
# Target sequence (P35363 whole entry, looked up): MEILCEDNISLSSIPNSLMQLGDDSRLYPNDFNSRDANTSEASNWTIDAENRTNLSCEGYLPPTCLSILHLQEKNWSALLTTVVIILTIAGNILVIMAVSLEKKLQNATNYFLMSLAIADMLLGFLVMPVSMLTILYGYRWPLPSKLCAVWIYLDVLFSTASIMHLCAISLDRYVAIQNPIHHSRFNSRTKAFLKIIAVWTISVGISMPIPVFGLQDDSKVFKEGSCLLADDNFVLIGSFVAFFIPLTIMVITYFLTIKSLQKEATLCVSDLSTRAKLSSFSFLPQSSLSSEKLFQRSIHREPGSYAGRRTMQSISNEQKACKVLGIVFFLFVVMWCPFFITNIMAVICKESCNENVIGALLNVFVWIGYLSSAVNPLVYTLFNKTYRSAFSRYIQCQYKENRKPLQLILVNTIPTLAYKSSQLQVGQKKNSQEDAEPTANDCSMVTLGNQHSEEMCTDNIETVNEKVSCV
# * marks the source's active call; other numbers are inactive results; . = not tested or not shown; ! = a repeat was not active.
SMILES,dFosB activator,IMP-1 inh,VIM-2 inh,HTR2A ag
Cc1ccc(C)c(COC(=O)CCN=C2NS(=O)(=O)c3ccccc32)c1,-14,.,.,-5
N=c1n(CC(=O)c2ccc(Br)s2)c2ccccc2n1Cc1ccccc1,25*,-3,-4,-8
CC1CCC(NC(=O)CN2C(=O)c3cccnc3Oc3ccc(Cl)cc32)CC1 (stereo not drawn),-5,1,2,7
CCc1cc(=O)oc2cc(C)cc(OC(=O)c3ccco3)c12,-7,-3,11*,11
CCC(=O)NNC(=O)CCC(=O)Nc1ccc(C)cc1C,7,-1,-2,-1
N#CC1=C(N)Oc2ccc3ccc(O)cc3c2C1c1ccsc1 (stereo not drawn),-216,17*,6,1
N#Cc1ccc(CN2CCN(C(=O)CCNS(=O)(=O)c3ccc(F)c(F)c3)CC2)cc1,-1,.,.,1
COc1cc(/C=N/Nc2nnc3c(n2)[nH]c2ccccc23)ccc1O,-10,-4,-2,-3
CCOc1nc2cnccc2n(CC(=O)Nc2cccc(C)c2)c1=O,-9,-3,-1,0
Cc1ccc2[nH]c3nc(N/N=C/c4cccc(O)c4)nnc3c2c1,21*,-2,-3,11
Cc1cc(=O)[nH]c(SCC(=O)Nc2nnc(CC(C)C)s2)n1,-3,-1,-2,0
CC(C)N1CCc2c(sc(NC(=O)c3ccc(S(=O)(=O)N4CCc5ccccc54)cc3)c2C(N)=O)C1,55*,-2,-1,-8
COc1ccccc1C(c1nnnn1CCc1ccccc1)N1CCCCCC1 (stereo not drawn),-2,24*,2,-4
COc1ccccc1/C=C/C=C1\Oc2c(ccc(O)c2CN(C)C)C1=O,-19,9.1*,2,-7
NS(=O)(=O)c1ccc(NC(=O)c2cc(Cl)ccc2Cl)cc1,-1,1,-1,2
COc1ccc(S(=O)(=O)N(C)CC(=O)N2CCN(C)CC2)cc1Cl,3,-3,-4,1
Nc1ccc(Cn2ccc3c4c(N)nc(N)nc4ccc32)cc1,158*,.,.,-4
COc1cc(S(=O)(=O)NC(Cc2c[nH]c3ccccc23)C(=O)O)ccc1NC(C)=O (stereo not drawn),-4,5.9*,-1,-1
CCCCNc1c([N+](=O)[O-])c(=O)n(C)c2ccccc12,6,-1,-1,-2
COc1ccc(OCC(O)CN2CCCCC2)cc1 (stereo not drawn),-1,-5,-1,4
COc1ccccc1CNC(=O)COC(=O)c1cccnc1SCC(=O)NCc1ccccc1OC,41*,-3,-2,1
CCn1c(/C=C/c2c[nH]c3ccccc23)nc2ccccc2c1=O,-8,-4,-6,2
Cc1ccc(C)c(NC(=S)N2CCC(NC(=O)c3ccc(F)cc3)CC2)c1,-4,-4,-1,-6
COCCCn1c(-c2ccccc2Cl)n[nH]c1=S,5,-1,10*,2
Cc1sc2ncnc(-n3cnc4ccccc43)c2c1C,-6,7.3*,0,7
SMILES,dFosB activator,IMP-1 inh,VIM-2 inh,HTR2A ag
CCC(C(=O)O)N1C(=O)/C(=C/C(C)=C/c2ccccc2)SC1=S (stereo not drawn),-4,1,8.2*,-3
COc1ccccc1CNC(=O)c1ccc(CS(=O)(=O)c2ccc(C)cc2)o1,-6,-4,-3,2
COc1ccc2c(c1)[nH]c1c(=O)n(/N=C/c3ccc(OC)c(CN4CCCCC4)c3)cnc12,74*,-1,3,-4
N#C/C(=C/c1cn(-c2ccccc2)nc1-c1cccc(OCc2ccccc2)c1)C(=O)NCCCn1ccnc1,31*,-3,-3,-7
COc1ccccc1Nc1c2c(nc3ccc(N)cc13)CCCC2,-5,-4,8.7*,-7
COCCC(=O)N1CCC(Oc2ccc(C(=O)N3C[C@@H]4CCC[C@H]3C4)cc2)CC1,2,5.1*,0,7
O=C(CSc1nc2ccccc2[nH]1)NC1CCCc2ccccc21 (stereo not drawn),-14,-1,-1,3
Cc1cccc(NC(=O)c2cc(-c3cc(C)c(C)cc3O)n[nH]2)c1,-5,-2,-1,2
CCC(=O)c1cn(CC(=O)Nc2ccccc2)c2ccccc12,11,0,0,-1
Cc1oc2cc3oc(=O)c(CCC(=O)NCCCn4ccnc4)c(C)c3cc2c1C,-15,-6,4,1
CCN(CC(=O)Nc1ccc2c(c1)OCCO2)C(=O)CCc1ccccc1Cl,-14,.,.,-2
NC(=O)COC(=O)c1cccc2c1-c1ccccc1C2=O,5,-4,7.9*,2
COc1ccc(-n2nc([N+](=O)[O-])c(=NC3CCN(Cc4ccccc4)CC3)n2O)cc1,-5,9.4*,-2,-9
Cc1ccc(NC(=O)c2c3c(nc4ccccc24)CCC3)cc1,-9,-1,-2,-2
CCOc1ccc(CNC(=S)Nc2ccccc2)cc1Cl,-2,6.3*,-1,-3
CCCn1c(N)c(C(=O)CSc2nnc(Cc3cccs3)n2C2CC2)c(=O)n(C)c1=O,-3,.,.,0
Cc1ccc(-c2noc(CSc3nnc(Cc4cccs4)n3-c3ccccc3)n2)cc1,-2,-3,-4,21*
Cc1ccc(C(=O)NCCNC(=O)c2ccc(C)o2)o1,-1,1,0,-4
O=C(NC(=S)NCC1CCCO1)c1ccccc1F (stereo not drawn),-5,-3,1,1
FC(F)(F)c1cccc(NC(=S)N2CCN(c3cccc(C(F)(F)F)c3)CC2)c1,-2,-2,0,15*
CCN(CC)c1ccc(NC(=O)CCS(=O)(=O)c2ccc(Br)cc2)c(C)c1,-1,24*,-2,0
COc1ccccc1OCC(=O)OC/C(O)=C(\C#N)c1nc2ccccc2[nH]1,1,1,11*,-4
COCC(C)n1c(SCC(=O)c2cc(C)n(C)c2C)nc2ccccc2c1=O (stereo not drawn),-6,-1,-1,-7
Cc1sc2nc(CN3CCCC3)nc(N3CCN(S(=O)(=O)c4ccccc4)CC3)c2c1C,42*,.,.,-9
CCCCC(=O)N(C)c1c(CC)nc2c(OCCOc3ccc(F)cc3)cccn12,.,.,.,2
Cc1ccc(C)c(CSc2nnc([C@@H]3CCCN3)o2)c1,-12,5.0*,3,-7
O=C(NCC(O)c1ccc([N+](=O)[O-])cc1)C1=COCCO1 (stereo not drawn),0,.,.,10
O=C(/C=C/c1ccc(Cl)c([N+](=O)[O-])c1)Nc1ccc(N2CCCC2)cc1,28*,-3,1,-4
O=C(CC(CC(=O)c1ccccc1)C(=O)O)c1ccccc1,-1,-4,8.9*,0
